In ChEMBL document CHEMBL1275265, “Synthesis and biological evaluation of N-antipyrine-4-substituted amino-3-chloromaleimide derivatives” (Eur J Med Chem, 2010) one finds Activity, LC50 and inhibition in vivo data, which are given here for eleven compounds.

Converted amounts (≈) assume the structure as drawn. The source made the active and inactive calls. No cut-off for these calls is given here.

Data set [1] concerns Salmonella typhimurium. As to the kind of experiment: Antibacterial activity against Salmonella Typhimurium ATCC 14028 at < 100 ug/mL by agar dilution method. It counts as functional, organism-based. The conditions noted are these: Salmonella enterica subsp. enterica serovar Typhimurium. Summed up:
(§1)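 Agar dilution on 1 mL Mueller-Hinton agar slants. Compounds were serially two-fold diluted in DMSO (final DMSO ≤2%) to give 10–100 µg/mL in the medium. Bacteria were grown on MHA at 35 °C for 24 h, suspended in 0.86% saline at 1.5 × 10^8 cell/mL (0.5 McFarland), and 1 µL was added per slant. Slants were incubated at 35 °C. Drug-free blank included; each assay run three times; MIC recorded.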
For orientation: Agar dilution tests growth on a series of plates holding different concentrations.

The subject of data set [2] is Escherichia coli. Nature of the data set: Antibacterial activity against Escherichia coli ATCC 11775 at < 100 ug/mL by agar dilution method. It counts as functional, organism-based. Summed up: as §1
Data set [3] deals with Bacillus subtilis. Nature of the data set: Antibacterial activity against Bacillus subtilis ATCC 23858 at < 100 ug/mL by agar dilution method. It counts as functional, organism-based. Summed up:
as §1

Data set [4] relates to Pseudomonas aeruginosa. As to the kind of experiment: Antibacterial activity against Pseudomonas aeruginosa ATCC 27853 at < 100 ug/mL by agar dilution method. It counts as functional, organism-based. Summed up:
as §1

The nature of data set [5]: Toxicity in Artemia salina assessed as mortality after 24 hrs. The data set is classed as organism-based. The conditions noted are these: in vivo. Summed up: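 Artemia salina hatched at pH 9.0 (Na2CO3), 25 °C, strong aeration, continuous light (2000 Lux). Phototropic nauplii were collected about 12 h after hatching, and groups of 10 were exposed per well to various compound concentrations for 24 h. Survivors were counted and % deaths calculated.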

The subject of data set [6] is Staphylococcus saprophyticus. Nature of the data set: Antibacterial activity against Staphylococcus saprophyticus ATCC 35552 at < 100 ug/mL by agar dilution method. The data set is classed as functional, organism-based. Summed up: as §1
Data set [7] relates to Streptococcus agalactiae. Nature of the data set: Antibacterial activity against Streptococcus agalactiae ATCC 13813 at < 100 ug/mL by agar dilution method. It counts as functional. Summed up: as §1
For data set [8], the system named is Proteus mirabilis. As to the kind of experiment: Antibacterial activity against Proteus mirabilis ATCC 25933 at < 100 ug/mL by agar dilution method. The data set is classed as functional, organism-based. Summed up:
as §1

The subject of data set [9] is Staphylococcus aureus. As to the kind of experiment: Antibacterial activity against Staphylococcus aureus ATCC 6538P at < 100 ug/mL by agar dilution method. The data set is classed as functional, organism-based. Summed up: as §1
Data set [10] concerns Enterobacter cloacae. As to the kind of experiment: Antibacterial activity against Enterobacter cloacae ATCC 35030 at < 100 ug/mL by agar dilution method. It counts as functional, organism-based. Summed up: as §1
Data set [11] has as its system Bacillus cereus. As to the kind of experiment: Antibacterial activity against Bacillus cereus ATCC 14579 at < 100 ug/mL by agar dilution method. It counts as functional. Summed up:
as §1

For data set [12], the system named is Mus musculus. Nature of the data set: Antinociceptive activity in Swiss mouse assessed as inhibition of acetic acid-induced writhing at 10 mg/kg, ip administered 30 mins before acetic acid challenge measured after 20 mins relative to control. The data set is classed as functional. The conditions noted are these: route intraperitoneal. Summed up: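 Mice were given 10 mg/kg i.p. in Tween 80/0.9% NaCl (Tween ≤5%) 30 min before i.p. 0.6% acetic acid, at 20–22 °C. Abdominal constrictions plus hind-limb stretching were counted cumulatively over 20 min in individual funnels. Groups of six, randomized and blinded. Inhibition was calculated versus vehicle controls (10 ml/kg i.p.); ANOVA with Dunnett's test.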
A general note: In writhing tests, fewer writhes than in controls are read as antinociception.

On to `Cc1c(N2C(=O)C(Cl)=C(Nc3cccc(C(=O)O)c3)C2=O)c(=O)n(-c2ccccc2)n1C`, for which the result in [1], in [2], in data set [3], in [4], in data set [6] and in data set [7] was inactive. The result in data set [8], in data set [9], in data set [10] and in [11] was inactive. In addition, the LC50 (commonly the concentration lethal to half of the exposed cells or organisms) at 24 h in [5] is over 1000 µg/mL. In addition, the inhibition in vivo – broadly, the percentage by which the read-out fell short of the control – at 10 mg/kg in [12] is 33.9%.
For the compound `Cc1c(N2C(=O)C(Cl)=C(c3ccc[nH]3)C2=O)c(=O)n(-c2ccccc2)n1C`, the outcome in data set [1], in data set [2], in [3], in data set [4], in data set [6] and in data set [7] was inactive. Also, the result in data set [8], in data set [9], in data set [10] and in data set [11] was inactive. Also, the LC50 at 24 h in [5] was over 1000 µg/mL. Further, the inhibition in vivo at 10 mg/kg in data set [12] turned out to be 23.3%.
As to `Cc1c(N2C(=O)C(Cl)=C(Nc3cccc([N+](=O)[O-])c3)C2=O)c(=O)n(-c2ccccc2)n1C`, the result in data set [1], in [2], in [3], in data set [4], in data set [6] and in [7] was inactive. In addition, the result in data set [8], in data set [9], in data set [10] and in [11] was inactive. The LC50 at 24 h in data set [5] is over 1000 µg/mL. In addition, in [12], the inhibition in vivo at 10 mg/kg was 29.5%.
For `Cc1cc(C)cc(NC2=C(Cl)C(=O)N(c3c(C)n(C)n(-c4ccccc4)c3=O)C2=O)c1`, the outcome in data set [1], in data set [2], in data set [3], in data set [4], in [6] and in [7] was inactive. Moreover, the outcome in data set [8], in data set [9], in data set [10] and in data set [11] was inactive. Further, the LC50 at 24 h in data set [5] is over 1000 µg/mL. In addition, the inhibition in vivo at 10 mg/kg in [12] turned out to be 68.4%.
Take `Cc1c(N2C(=O)C(Cl)=C(N3CCN(c4ccccn4)CC3)C2=O)c(=O)n(-c2ccccc2)n1C`: the result in data set [1], in data set [2], in [3], in [4], in data set [6] and in [7] was inactive. In addition, the outcome in [8], in [9], in data set [10] and in data set [11] was inactive. In data set [5], the LC50 at 24 h is over 1000 µg/mL. Further, in data set [12], the inhibition in vivo at 10 mg/kg worked out at 77.7%.
Regarding `COc1cccc(NC2=C(Cl)C(=O)N(c3c(C)n(C)n(-c4ccccc4)c3=O)C2=O)c1`, the outcome in [1], in data set [2], in [3], in [4], in data set [6] and in data set [7] was inactive. Besides, the outcome in data set [8], in [9], in [10] and in data set [11] was inactive. The LC50 at 24 h in [5] is over 1000 µg/mL. The inhibition in vivo at 10 mg/kg in [12] was found to be 56.7%.
For `Cc1cccc(NC2=C(Cl)C(=O)N(c3c(C)n(C)n(-c4ccccc4)c3=O)C2=O)c1`, the outcome in data set [1], in data set [2], in data set [3], in [4], in [6] and in data set [7] was inactive. Moreover, the result in [8], in data set [9], in [10] and in data set [11] was inactive. In addition, the median lethal concentration (LC50) at 24 h in [5] was found to be 90.5 µg/mL (≈ 214 µM). Moreover, in [12], the inhibition in vivo at 10 mg/kg is 49.7%.
Take `Cc1ccc(NC2=C(Cl)C(=O)N(c3c(C)n(C)n(-c4ccccc4)c3=O)C2=O)cc1`: the result in [1], in data set [2], in [3], in data set [4], in data set [6] and in data set [7] was inactive. In addition, the outcome in data set [8], in data set [9], in [10] and in data set [11] was inactive. Also, the LC50 at 24 h in data set [5] was over 1000 µg/mL. The inhibition in vivo at 10 mg/kg in [12] came to 33.6%.
On to `Cc1c(N2C(=O)C(Cl)=C(N3CCCCC3)C2=O)c(=O)n(-c2ccccc2)n1C`, for which the outcome in data set [1], in data set [2], in data set [3], in data set [4], in [6] and in data set [7] was inactive. Also, the result in data set [8], in [9], in [10] and in data set [11] was inactive. In addition, in data set [5], the LC50 at 24 h is over 1000 µg/mL. Moreover, in [12], the inhibition in vivo at 10 mg/kg was 84.6%.
For the compound `Cc1c(N2C(=O)C(Cl)=C(NCCc3ccccc3)C2=O)c(=O)n(-c2ccccc2)n1C`, the result in data set [1], in data set [2], in data set [3], in data set [4], in [6] and in data set [7] was inactive. Moreover, the outcome in data set [8], in data set [9], in data set [10] and in data set [11] was inactive. In data set [5], the LC50 at 24 h was over 1000 µg/mL. For the same compound, the inhibition in vivo at 10 mg/kg in data set [12] came out at 81.8%.
As to `Cc1c(N2C(=O)C(Cl)=C(Nc3ccc(C(=O)O)cc3)C2=O)c(=O)n(-c2ccccc2)n1C`, the outcome in [1], in data set [2], in data set [3], in [4], in [6] and in data set [7] was inactive. In addition, the outcome in [8], in [9], in data set [10] and in data set [11] was inactive. Moreover, the LC50 at 24 h in [5] is over 1000 µg/mL. In addition, in [12], the inhibition in vivo at 10 mg/kg came to 63.6%.
